Source: PubChem BioAssay AID493091 (Sanford-Burnham Center for Chemical Genomics, 2011)
Where “and” joins values, the source holds several entries; their conditions need not be identical. Identical values can stand only once. Among all 340,000 compounds or so, about 3,000 (0.88%) were called active. The entries come from a sample that favours actives as a whole. Unmarked numbers belong to inactive results.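 How the source made its calls: active means inhibition above about 50% at 20 µM (limit read from the data); inactive means the rest.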

molecular target: Carboxy-terminal domain RNA polymerase II polypeptide A small phosphatase 1 (Homo sapiens) (UniProt Q9GZU7); experiment: inhibition of human SCP1 dephosphorylation activity – biochemical, colorimetric, uHTS, primary screen (AID 493091); conditions: Recombinant Scp1, phosphopeptide, malachite green phosphate absorbance; at 20 µM; hits give high values;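 further: plate controls were DMSO wells with enzyme for no effect and wells lacking enzyme for full effect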
Sequence (Q9GZU7 76-261 limits assumed): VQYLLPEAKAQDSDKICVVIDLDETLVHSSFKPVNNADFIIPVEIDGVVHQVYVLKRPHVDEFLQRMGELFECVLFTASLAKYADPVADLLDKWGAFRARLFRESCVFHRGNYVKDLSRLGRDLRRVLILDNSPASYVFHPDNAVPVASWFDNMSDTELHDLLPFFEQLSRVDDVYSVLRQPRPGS
Procedure, shortened: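 Test system: SCP-1 phosphatase catalytic domain, residues 76-261 | Compound dosing: One concentration, 20 µM, with 1.0% DMSO | Schedule: 45 min room-temperature reaction, 5 min colour, 30 min stabiliser | Detection: Absorbance at 630 nm | Read-out basis: % inhibition of SCP-1 phosphate liberation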

Structure (SMILES)	inhibition
Cc1ccc(-c2nc(CS(=O)CC(=O)N3CCN(c4ncccn4)CC3)c(C)o2)cc1 (stereo unspecified)	13.2%
Cc1ccc(Cc2nnc(SCC(=O)Nc3ccccc3C)[nH]c2=O)cc1	16.3%
COc1cccc(NC(=O)Cn2cnc3sc(C)c(S(=O)(=O)N4CCN(C)CC4)c3c2=O)c1	-1.94%
O=P(O)(CP(=O)(c1ccccc1)c1ccccc1)c1ccccc1	-4.63%
Cc1cc(=O)[nH]c(N/N=C/c2c(C)nn(-c3ccccc3Cl)c2Cl)n1	-253%
C=CC1=C(C(=O)O)N2C(=O)[C@@H](NC(=O)/C(=N/OCC(=O)O)c3csc(N)n3)[C@H]2SC1	65.5% (active)
CC(=O)NNC(=O)c1csc(Cc2c(Cl)sc3ccc(Cl)cc23)n1	-4.25%
Nc1ccc(C(=O)NCc2ccccc2)cc1	-1.69%
COc1ccccc1NC(=O)c1ccc(N2CC3CC(C2)c2cccc(=O)n2C3)c(NC(=O)c2cccnc2)c1 (stereo unspecified)	-3.99%
CCOc1cc(/C=C2\C(=N)N3N=C(C)SC3=NC2=O)ccc1OCCOc1ccccc1	-5.68%
CCOc1ccc(Nc2nc(Cc3nnc(SCC(=O)NC4CCCC4)n3C)cs2)cc1	-5.22%
CC1CCN(c2ccc(C(=O)Nc3nnc(C4CC4)s3)cc2[N+](=O)[O-])CC1	-0.75%
Cc1cccc(NC(=O)c2cc(N3C(=O)CCC3=O)ccc2Cl)n1	-6.1%
CCOC(=O)c1cccc(NC(=O)c2ccc(F)cc2F)c1	-7.13%
O=C1NN(c2ccccc2)C(=O)/C1=C/c1ccc(-c2cccc(C(=O)O)c2)o1	52% (active)
CCCC(C(=O)N1CCOCC1)N1C(=O)C2C3C=CC(C3)C2C1=O (stereo unspecified)	1.46%
O=C(CNC(=O)c1cc2c(s1)CCC2)Nc1ccccc1Br	-7%
COc1ccc(OCc2cc(C(=O)NCC3(C)COC3)no2)c(Cl)c1	-1.65%
O=C(NN=Cc1ccccc1)c1ccccc1	-6.69%
COc1ccc(S(=O)(=O)NCCc2cc3ccc(C)c(C)c3[nH]c2=O)cc1	-6.43%
O=c1c2ccccc2oc2nc(C3CCCCC3)n(Cc3ccco3)c(=O)c12	-2.2%
C=CCOc1c2ccc(C(=O)N(CC)c3ccc(OC)cc3)cc2nn1C	-2.27%
CC(=O)N1Cc2ccccc2CC1C(=O)O (stereo unspecified)	12.9%

Structure (SMILES)	inhibition
Cc1noc(C)c1-c1ccc2ncnc(NC(C)c3ccco3)c2c1 (stereo unspecified)	8.09%
NC(=O)NC(=O)CSc1nc2cc([N+](=O)[O-])ccc2n1-c1cccc(C(F)(F)F)c1	62.8% (active)
CC/C(=C(/c1ccccc1)c1ccc(OCC[N+](C)(C)C)cc1)c1ccccc1	67.4% (active)
O=C(CCS(=O)(=O)c1ccc(Br)cc1)NCCc1ccc(Cl)cc1	80% (active)
COc1cc(/C=C/c2ccc(/C=C/c3cc(OC)c(OC)c(OC)c3)cc2)cc(OC)c1OC	4.65%
CC1CC(c2ccccc2)n2nc(NC(=O)c3cccs3)nc2N1 (stereo unspecified)	2.86%
Cc1ccsc1-c1nc(CSCC(=O)NCCN2CCCC2)c(C)o1	-6.12%
COc1ccc(C(=O)NCc2nnc(SCC(=O)NC3=NCCS3)n2C)cc1	-3.07%
CC(=O)Nc1ccc(S(=O)(=O)NC(C)C(=O)OCCOc2ccc(F)cc2)cc1 (stereo unspecified)	-7.64%
Cc1cccc(N2CCN(Cc3nc(C4CC4)no3)CC2)n1	-8.45%
C=CCn1cc(C(=O)NCc2ccc(Cl)cc2)c(=O)c2cc(S(=O)(=O)N(CC)CC)ccc21	-4.15%
COc1cccc(NC(=O)CN(C)C(=O)/C=C/c2cc(OC)ccc2OC)c1	-9.57%
Cc1ccc(C2(C)NC(=O)N(CC(=O)Nc3ccccc3C(=O)N3CCCCC3)C2=O)cc1 (stereo unspecified)	65.5% (active)
Cc1c(OC(C)C(=O)N[C@@H](Cc2ccccc2)C(=O)O)ccc2c3c(c(=O)oc12)CCCC3 (stereo partly specified)	4.1%
O=C(O)c1ccccc1-c1ccccc1C(=O)NCc1cccnc1	-6.94%
O=C(CNC(=O)C12CC3CC(CC(C3)C1)C2)OCC(=O)N1CCCCC1	-0.76%
Cc1[nH]c2ccccc2c1/C=N/NC(=O)CNC(=O)c1ccc2c(c1)OCO2	-5.09%
C=C(C)C(=O)Nc1cccc(C2=NOC3(C2)C[C@H](C(N)=O)N(C(=O)C(c2ccccc2)c2ccccc2)C3)c1 (stereo partly specified)	70.2% (active)
O=C(Nc1cc(S(=O)(=O)N2CCCCC2)ccc1Cl)C1COc2ccccc2O1 (stereo unspecified)	55.3% (active)
O=C(CSc1ncn[nH]1)Nc1ccnc2ccccc12	-9.75%
Cn1c(=O)c2cc(S(=O)(=O)NCCC(=O)Nc3ccc(F)cc3F)ccc2n(C)c1=O	-3.26%
Cc1cc(C)n2nc(SCC(=O)NC(=O)NCc3ccco3)nc2n1	7.37%
CCc1ccc(C(=O)N2CCN(S(=O)(=O)c3sc(C(=O)O)c(C)c3C(=O)O)CC2)cc1	11.9%

Structure (SMILES)	inhibition
O=C(c1ccccc1F)N1CCN(S(=O)(=O)c2ccc(Br)cc2)CC1	-10.3%
CCOC(=O)C1=C(C)c2ccccc2OC1C(=O)OCC (stereo unspecified)	-1.33%
O=C(O)c1ccn(COc2ccc(Br)cc2)n1	-2.51%
COc1ccc(CCNS(=O)(=O)c2cn(C)nc2C)cc1	0.34%
COC(=O)c1ccc(-c2c(-c3ccccc3)ncc3cc(OC)c(OC)cc23)cc1	66.9% (active)
O=C(O)c1ccccc1/C=N/Nc1ccc(S(=O)(=O)Nc2ccc(Cl)cc2)cc1[N+](=O)[O-]	-7.5%
CC(C)(C)OC(=O)NCCCCCNC(=O)c1[nH]cnc1C(=O)Nc1nccs1	-11.3%
Cc1c(CCOC(=O)CC23CC4CC(CC(C)(C4)C2)C3)sc[n+]1Cc1ccc([N+](=O)[O-])cc1	12.7% and 5.4%
O=C(O)COCC(=O)NCc1csc2ccc(Cl)cc12	11.2%
O=C(NNS(=O)(=O)c1ccc([N+](=O)[O-])cc1)C1CCCCC1	-6.14%
Clc1ccc(CSc2nnc3c(n2)[nH]c2ccccc23)cc1	-4.5%
Cc1noc(C)c1S(=O)(=O)N(C)C[C@H]1Oc2ccc(NC(=O)C3CCCCC3)cc2C(=O)N([C@H](C)CO)C[C@@H]1C	-2.33%
CCOC(=O)C(=Cc1ccccc1OC)C(=O)OCC	-0.82%
O=C(COC(=O)c1ccc(O)cc1)Nc1nccs1	-1.45%
O=c1c2cc(-c3ccccc3)sc2nc2n1N=C(c1cccs1)CS2	79.1% (active)
CN1CCN(C2Cc3ccc(Cl)cc3Sc3ccc(F)cc32)CC1 (stereo unspecified)	-3.27%
COc1cc(SC)ccc1C(=O)N(Cc1ccccc1)c1ccccc1	-9.22%
COC(=O)c1ccc(OC(=O)c2nn(C)cc2Cl)c(OC)c1	1.35%
CCn1c(=S)sc2c(=O)n(CC(=O)Nc3cccc(Br)c3)c(C)nc21	-11%
COc1ccc(Cl)cc1NC(=O)CCS(=O)(=O)c1ccc(Br)cc1	94.5% (active)
O=C(COc1ccc(-n2cnnn2)cc1)Nc1ccccc1Cl	58.7% (active)
Cn1cnc([N+](=O)[O-])c1Sc1ccccc1	-15.4%
Cc1ccc(-c2nnc(CN3CCN(C)CC3)o2)cc1	-6%

Structure (SMILES)	inhibition
COc1ccc2oc(=N)c(C(=O)Nc3ccc(Br)cc3)cc2c1	2.27%
O=C(O)c1ccc(N/N=C/c2ccc3ncccc3c2)cc1	50.4% (active)
Cn1c2c(c(=O)n(C)c1=O)C(c1cccc(F)c1)C(C#N)=C(N)O2 (stereo unspecified)	-7.3%
Cc1c(NC(=O)C(C)OC(=O)c2c3c(nc4ccccc24)CCC(C)C3)c(=O)n(-c2ccccc2)n1C (stereo unspecified)	-2.49%
COc1ccc2[nH]c3c(C)c4cc[n+](C)cc4c(C)c3c2c1	64.5% (active)
O=C(Nc1ccc(Cl)cc1)C1c2cccc[n+]2CC(=O)N1Cc1ccc2c(c1)OCO2 (stereo unspecified)	39.5%
CC(=O)Nc1ccc(N2C(=O)CCC2=O)cc1C	75.8% (active)
CCN(CC)CCN(C(=O)c1cccc([N+](=O)[O-])c1)c1nc2ccc(OC)cc2s1	-1.97%
CCCc1nc2c(c(=O)c3ccccc3n2C)c(=O)n1C1CCCCCC1	2.39%
C[C@@H]1CN([C@@H](C)CO)C(=O)c2cc(NC(=O)C3CC3)ccc2O[C@H]1CN(C)C	-8.19%
C=CCn1c(=S)[nH]c2nc3c(cc2c1=O)COC(C)(C)C3	-8.72%
Cc1ccc(OCCNC(=O)c2cccc(S(=O)(=O)N3CCN(Cc4ccccc4)CC3)c2)cc1	-10.4%
CCOC(=O)Cc1cc(=O)[nH]c(/N=C(\N)Nc2ccc(OC)cc2)n1	-0.71%
Cc1ccc(CNC(=O)Cn2cnc3c(NCc4ccccc4)ncnc32)o1	1.29%
Cn1c2ccccc2c(=O)c2c(=O)n(Cc3ccco3)c(COc3ccccc3)nc21	92.9% (active)
O=C(N/N=C/c1ccc2c(c1)OCO2)C(=O)N1CCCC1	-6.72%
O=C(COC(=O)c1ccccc1O)NCc1ccco1	67.2% (active)
CCOc1ccccc1/C=c1\sc2nc(-c3ccco3)nn2c1=O	78% (active)
O=C(NN1C(=O)C2C3C=CC(O3)C2C1=O)c1ccncc1 (stereo unspecified)	0.55%
Nc1ccccc1SC(C[N+](=O)[O-])c1ccccc1 (stereo unspecified)	2.72%
Cc1ccc(-c2c3c(=O)n(C)c(=O)n(C)c3cn2-n2cnnc2)cc1	-6%
O=C(COC(=O)c1cnccn1)Nc1cccc2ccccc12	-9.56%
